These results are taken from ChEMBL document CHEMBL5150059, “Transcriptional Inhibition of MicroRNA miR-122 by Small Molecules Reduces Hepatitis C Virus Replication in Liver Cells” (J Med Chem, 2022).

The source made the active and inactive calls. The calls are words filed in the database; no cut-off is given here.

The first data set relates to microRNA 122. As to the kind of experiment: Inhibition of miR-122 in human Huh-7 cells expressing renilla luciferase gene assessed as relative luciferase unit after 48 hrs by dual luciferase assay relative to control. It is filed as cell-based. Set-up: concentration or dose not given beside the values.
Conditions: not given
The procedure, abridged:
(§1)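 Huh7-miR122 stable line (miR-122 site in the Renilla luciferase 3′ UTR, kept in 500 μg/mL G418), seeded 15,000/well. After overnight incubation, treated 48 h with compound or DMSO (0.1% final) in triplicate. Renilla and firefly read by dual luciferase; Renilla normalized to firefly. Dose–response used for EC50.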
As to `COc1cc(C)c(C(C)C)cc1S(=O)(=O)N(C)c1cc(C)ccc1C`, the Activity is 77%.
Regarding `COc1cc(C)c(C(C)C)cc1S(=O)(=O)Nc1cccc(C)n1`, the Activity came out at 89%.
With `COc1cc(C)c(C(C)C)cc1S(=O)(=O)Nc1ccccc1C`, the Activity was determined as 32%.
In the case of `COc1cc(C)c(C(C)C)cc1S(=O)(=O)N(C)c1ccc(C)cc1`, the Activity was found to be 82%.
As for `COc1cc(C)c(C(C)C)cc1S(=O)(=O)N(C)c1cccc(C)c1C`, the Activity was 80%.
Turning to `COc1cc(C)c(C(C)C)cc1S(=O)(=O)N(C)c1ccccc1C`, the Activity was 104%.
Take `COc1cc(C)c(C(C)C)cc1S(=O)(=O)n1ccc(C)n1`: the Activity worked out at 44%.
Same read-out and setting: then `COc1cc(C)c(C(C)C)cc1S(=O)(=O)N(C)c1ccccn1`, with 89%; and `COc1cc(C)ccc1S(=O)(=O)n1cnc(C)c1`, with 24%; and `COc1cc(C)c(C(C)C)cc1S(=O)(=O)n1cnc(-c2ccccc2)c1`, with 35%.
Turning to `COc1cc(C)c(C)cc1S(=O)(=O)n1cnc(C)c1`, the Activity worked out at 32%.
On the same count and under the same terms, then `COc1cc(C)c(C(C)C)cc1S(=O)(=O)N(C)c1ncccc1C`, with 64%; and `CCOc1cc(C)c(C(C)C)cc1S(=O)(=O)n1cnc(C)c1`, with 74%; and `COc1cc(C)c(C(C)C)cc1S(=O)(=O)n1cnc(C)c1`, with 100%.
Take `CCNS(=O)(=O)c1cc(C(C)C)c(C)cc1OC`: the Activity came out at 42%.
Turning to `COc1cc(C)c(C(C)C)cc1S(=O)(=O)N(C)C`, the Activity was determined as 42%.

System in another data set: not listed separately
The data set can be described thus: Effect on non-miR-122 pathway in human Huh-7 cells harboring psi-check empty vector assessed as increase in luminescence at 10 uM after 48 hrs by dual luciferase assay relative to control. It is filed as functional.
Conditions: not given
The procedure, abridged: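 Huh7 cells transfected with psiCHECK-empty reporter (miR-122 site replaced by a non-targeted linker) for 2 h. Medium then replaced with compound at 10 μM or DMSO (0.1% final), in triplicate. Renilla/firefly read by dual luciferase after 48 h, normalized to DMSO. At least three independent experiments, mean ± SD.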
Turning to `COc1cc(C)c(C(C)C)cc1S(=O)(=O)N(C)c1cc(C)ccc1C`, the Activity stood at 245%.
On to `COc1cc(C)c(C(C)C)cc1S(=O)(=O)N(C)c1ccc(C)cc1`, for which the Activity came to 218%.
Still for that read-out and setting: in the case of `COc1cc(C)c(C(C)C)cc1S(=O)(=O)N(C)c1cccc(C)c1C` it was 225%.
Same read-out and setting: in the case of `COc1cc(C)c(C(C)C)cc1S(=O)(=O)N(C)c1ccccc1C` it was 90%.
With `COc1cc(C)c(C(C)C)cc1S(=O)(=O)N(C)c1ccccn1`, the Activity is reported as 88%.
`COc1cc(C)c(C(C)C)cc1S(=O)(=O)N(C)c1ncccc1C`: the Activity was found to be 87%.
Same read-out and setting: then `COc1cc(C)c(C(C)C)cc1S(=O)(=O)n1cnc(C)c1`, with 127%.

The target in the next data set is microRNA 122. The data set can be described thus: Inhibition of miR-122 in human Huh-7 cells expressing renilla luciferase gene after 48 hrs by dual luciferase assay. Type of data set: cell-based.
Conditions: not given
The procedure, abridged:
as §1
The molecule `COc1cc(C)c(C(C)C)cc1S(=O)(=O)N(C)c1ccccc1C` yielded an EC50 of 11 µM.

In another data set the test system is microRNA 122. As to the kind of experiment: Inhibition of miR-122 in human Huh-7 cells assessed as reduction in mature miR-122 levels at 25 uM after 48 hrs by RT-qPCR analysis. It is filed as cell-based.
Conditions: not given
The procedure, abridged: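 Huh7 cells treated 48 h with 25 μM compound or 0.1% DMSO, then total RNA isolated. 15 ng reverse-transcribed with TaqMan miRNA RT primers for miR-122 or RNU19. TaqMan qPCR run over 40 cycles in triplicate. Relative level from 2^−ΔΔCt versus RNU19 and DMSO. Three independent experiments.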
For orientation: In qPCR the cycle at which signal appears reflects the starting amount.
For `COc1cc(C)c(C(C)C)cc1S(=O)(=O)N(C)c1ccccc1C`, the inhibition was found to be 38%.

The test system of the next data set is microRNA 122. As to the kind of experiment: Inhibition of miR-122 in human Huh-7 cells assessed as reduction in E-cadherin expression at 25 uM incubated for 48 hrs by Western blot analysis.
Conditions: not given
Type of data set: cell-based. The procedure, abridged: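 Huh7 cells treated 48 h at 37 °C with compound or DMSO (0.1% final), then lysed and run on 10% SDS-PAGE. Transferred to PVDF, blocked in 5% BSA/TBST. Probed overnight at 4 °C with anti-E-cadherin or anti-GAPDH (1:1000), then HRP anti-rabbit (1:2500), and detected by chemiluminescence. GAPDH used as internal control.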
On the technique in general: Immunoblotting shows a protein as a band on a membrane.
As for `COc1cc(C)c(C(C)C)cc1S(=O)(=O)N(C)c1ccccc1C`, the inhibition entry is “Active”.

Another data set relates to microRNA 122. As to the kind of experiment: Inhibition of miR-122 in human Huh-7 cells assessed as reduction in primary miR-122 expression at 25 uM incubated for 48 hrs by RT-qPCR analysis. Type of data set: cell-based.
Conditions: not given
The procedure, abridged: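 Huh7 cells treated 48 h with 25 μM compound or 0.1% DMSO. 50 ng total RNA reverse-transcribed with iScript. TaqMan qPCR run for pri-miR-122 and GAPDH in triplicate. Relative level from 2^−ΔΔCt normalized to GAPDH and DMSO. Three independent experiments.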
Turning to `COc1cc(C)c(C(C)C)cc1S(=O)(=O)N(C)c1ccccc1C`, the inhibition amounted to 59%.

In the next data set the test system is Huh-7. As to the kind of experiment: Inhibition of pGL3-miR-122 (unknown origin) promotor activity transfected in human Huh-7 cells at 25 uM after 48 hrs by Bright-glo luciferase assay. Type of data set: cell-based.
Conditions: not given
The procedure, abridged:
(§2)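 Huh7 cells transfected 3 h with pGL3-miR122 promoter–firefly reporter, parent or with transcription-factor site mutated/deleted. Then treated 48 h with 25 μM compound or 0.1% DMSO, in triplicate. Read by Bright-Glo luminescence; XTT viability assayed in parallel. Luminescence divided by viability, normalized to DMSO per reporter. Three independent experiments.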
Turning to `COc1cc(C)c(C(C)C)cc1S(=O)(=O)N(C)c1ccccc1C`, the result was Active.

Another data set relates to Huh-7. The data set can be described thus: Inhibition of pGL3-miR-122 (unknown origin) promotor activity transfected in Huh-7 cells harboring HNF1alpha mutant assessed as reduction in luciferase activity at 25 uM after 48 hrs by Bright-glo luciferase assay. Type of data set: cell-based.
Conditions: not given
Put shortly: as §2
As to `COc1cc(C)c(C(C)C)cc1S(=O)(=O)N(C)c1ccccc1C`, the inhibition entry is “Active”.

The next data set concerns Huh-7. As to the kind of experiment: Inhibition of pGL3-miR-122 (unknown origin) promotor activity transfected in Huh-7 cells harboring HNF3beta mutant assessed as reduction in luciferase activity at 25 uM after 48 hrs by Bright-glo luciferase assay. It is filed as cell-based.
Conditions: not given
Put shortly:
as §2
For `COc1cc(C)c(C(C)C)cc1S(=O)(=O)N(C)c1ccccc1C`, the inhibition entry is “Active”.

In the next data set the test system is Huh-7. As to the kind of experiment: Inhibition of pGL3-miR-122 (unknown origin) promotor activity transfected in Huh-7 cells harboring HNF6 mutant assessed as reduction in luciferase activity at 25 uM after 48 hrs by Bright-glo luciferase assay. It is filed as cell-based.
Conditions: not given
The procedure, abridged: as §2
On to `COc1cc(C)c(C(C)C)cc1S(=O)(=O)N(C)c1ccccc1C`, for which the inhibition entry is “Active”.

A further data set relates to Huh-7. As to the kind of experiment: Inhibition of pGL3-miR-122 (unknown origin) promotor activity transfected in Huh-7 cells harboring AP-1 mutant assessed as reduction in luciferase activity at 25 uM after 48 hrs by Bright-glo luciferase assay.
Conditions: not given
It is filed as cell-based. The procedure, abridged: as §2
As for `COc1cc(C)c(C(C)C)cc1S(=O)(=O)N(C)c1ccccc1C`, the inhibition entry was “Active”.

The test system of another data set is Huh-7. The data set can be described thus: Inhibition of pGL3-miR-122 (unknown origin) promotor activity transfected in Huh-7 cells harboring HNF4alpha mutant by measuring reversal of mir-122 activity at 25 uM after 48 hrs by Bright-glo luciferase assay. It is filed as cell-based.
Conditions: not given
The procedure, abridged: as §2
For the molecule `COc1cc(C)c(C(C)C)cc1S(=O)(=O)N(C)c1ccccc1C`, the inhibition amounted to 64%.

System in another data set: not listed separately
As to the kind of experiment: Binding affinity to recombinant C-terminal His-tagged […] (147 to 377 residues) (unknown origin) expressed in Escherichia coli by spectrofluorometer analysis. Set-up: species or system Homo sapiens.
Conditions: not given
Put shortly: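 His-tagged HNF4α ligand-binding domain (aa 147–377) expressed and purified from E. coli. 200 nM protein in PBS pH 7.4 titrated with increasing compound at 25 °C. Intrinsic Trp/Tyr fluorescence read at 330 nm (excitation 280 nm), corrected for buffer and ligand alone. Intensity change versus concentration fitted to Hill equation for KD. Two independent experiments.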
Consider `COc1cc(C)c(C(C)C)cc1S(=O)(=O)N(C)c1ccccc1C`, for which the Kd came out at 0.439 µM.

The next data set relates to HEK293. As to the kind of experiment: Inhibition of […] (unknown origin) transfected in HEK293 cells coexpressing CYP26A1 assessed as reduction in luciferase expression at 25 uM after 48 hrs dual luciferase assay. It is filed as cell-based. As to conditions: Homo sapiens. Put shortly: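 HEK293T cells (no endogenous HNF4α) co-transfected for 4 h with CYP26A1 promoter–firefly luciferase reporter, HNF4α expression plasmid and Renilla control plasmid. Then treated 48 h with 25 μM compound or DMSO (0.25% final). Read by dual luciferase assay, normalized to DMSO.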
Take `COc1cc(C)c(C(C)C)cc1S(=O)(=O)N(C)c1ccccc1C`: the inhibition worked out at 50%.

The next data set deals with Hepatitis C virus. As to the kind of experiment: Antiviral activity against HCV infected in human Huh7.5 cells assessed as reduction in viral RNA expression at 10 uM pretreated for 1 hr followed by viral infection and measured after 48 hrs by RT-qPCR analysis. Type of data set: functional, Hepacivirus hominis. Set-up: scale not given: the % may be the effect or the level left. The note with it: time 49 hrs. The procedure, abridged: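 Huh7.5 cells pretreated 1 h with compound (10 μM) or DMSO, then infected with HCV (MOI 0.5) in compound-containing DMEM; medium replaced with compound medium at 5 h post-infection. At 48 h post-infection, RNA extracted. HCV and 18S RNA copy numbers quantified by RT-qPCR against standards. HCV RNA normalized to 18S, then to DMSO control.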
`COc1cc(C)c(C(C)C)cc1S(=O)(=O)N(C)c1ccccc1C`: the Activity is reported as 88%.

The subject of another data set is Huh-7. The data set can be described thus: Cytotoxicity against human Huh-7 cells assessed as reduction in cell viability at 10 to 25 uM after 48 hrs by XTT assay. Type of data set: toxicity, cell-based. As to conditions: huh-7, 48 h, dose 10-25 µM. Put shortly: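 Huh7 cells given compound for 48 h, then XTT reagent activated with menadione. Absorbance at 450 nm minus 630 nm read immediately and after 4 h; viability taken as the difference between the two readings.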
For orientation: Tetrazolium dyes change colour on reduction, which living cells bring about.
Regarding `COc1cc(C)c(C(C)C)cc1S(=O)(=O)N(C)c1ccccc1C`, the Activity entry is “Non-Toxic”.

A further data set relates to Renilla. The data set can be described thus: Inhibition of recombinant renilla luciferase at 10 uM using coelenterazine as substrate incubated for 10 mins by luminescence based microplate reader analysis relative to control; values are per cent of control.
Conditions: not given
Consider `COc1cc(C)c(C(C)C)cc1S(=O)(=O)N(C)c1cc(C)ccc1C`, for which the residual activity turned out to be 100%.
Regarding `COc1cc(C)c(C(C)C)cc1S(=O)(=O)Nc1cccc(C)n1`, the residual activity came to 2%.
Regarding `COc1cc(C)c(C(C)C)cc1S(=O)(=O)N(C)c1ccc(C)cc1`, the residual activity stood at 100%.
For `COc1cc(C)c(C(C)C)cc1S(=O)(=O)N(C)c1cccc(C)c1C`, the residual activity turned out to be 93%.
On the same count and under the same terms, then `COc1cc(C)c(C(C)C)cc1S(=O)(=O)N(C)c1ccccc1C`, with 100%; and `COc1cc(C)c(C(C)C)cc1S(=O)(=O)N(C)c1ccccn1`, with 100%; and `COc1cc(C)ccc1S(=O)(=O)n1cnc(C)c1`, with 80%.
Same read-out and setting: in the case of `COc1cc(C)c(C(C)C)cc1S(=O)(=O)N(C)c1ncccc1C` it was 100%; in that of `CCOc1cc(C)c(C(C)C)cc1S(=O)(=O)n1cnc(C)c1`, 70%.
On to `COc1cc(C)c(C(C)C)cc1S(=O)(=O)n1cnc(C)c1`, for which the residual activity was found to be 80%.

As usually defined, the EC50 is the concentration at which the effect is half-maximal. As a reminder, the inhibition is the percentage by which the read-out fell short of the control. By Kd is commonly meant the concentration at which binding is half-saturated. The residual activity is the signal under treatment as a percentage of the control signal.
